Source: ChEMBL document CHEMBL1134930, “Novel nucleotide phosphonate analogues with potent antitumor activity” (Bioorg Med Chem Lett, 2002)

Experiments:
[1] = test system: MCF7; assay: Compound was evaluated for its in vitro activity in human solid tumor cell line MCF-7 measured in a [3H]thymidine incorporation assay; type: functional, cell-based; conditions: MCF7, 72 h
How it was run: (§1)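 Cell lines adapted to RPMI medium, exposed to compound for 72 h at 37 °C under 5% CO2. Methyl-[3H]-thymidine (0.5 μCi) added for the final 16 h, then incorporation measured. Antiproliferative IC50 (μM) reported.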

[2] = test system: NCI-H460; assay: Compound was evaluated for its in vitro activity in human solid tumor cell line H-460 measured in a [3H]thymidine incorporation assay; type: functional, cell-based; conditions: NCI-H460, 72 h; how it was run: as §1
[3] = test system: SF-268; assay: Compound was evaluated for its in vitro activity in human solid tumor cell line SF-268 measured in a [3H]thymidine incorporation assay; type: functional, cell-based; conditions: SF-268, 72 h; how it was run: as §1
[4] = test system: MRC5; assay: Cytotoxicity of compound was evaluated against MRC-5 cell line.; type: functional; conditions: Homo sapiens

SMILES	IC50 [1] [µM]	IC50 [2] [µM]	IC50 [3] [µM]	CC50 [4] [µg/mL]
Nc1nc(NC2CC2)c2ncn(C[C@@H]3CC[C@@H](P(=O)(O)O)O3)c2n1	> 100	> 100	> 100	–
Nc1nc(N)c2ncn(C[C@H]3O[C@@H](P(=O)(O)O)C[C@@H]3O)c2n1	1.4	0.71	1.2	–
CO[C@H]1C[C@H](P(=O)(O)O)O[C@@H]1Cn1cnc2c(O)nc(N)nc21	5.6	7.6	2.4	–
Nc1nc(N)c2ncn(C[C@@H]3CC[C@@H](P(=O)(O)O)O3)c2n1	52	57	> 100	–
Nc1nc(O)c2ncn(C[C@H]3O[C@@H](P(=O)(O)O)C[C@@H]3O)c2n1	0.67	0.53	0.14	–
Nc1nc(O)c2ncn(C[C@H]3O[C@H](P(=O)(O)O)C[C@@H]3O)c2n1	53	30	13	–
Nc1nc(O)c2ncn(C[C@H]3O[C@@H](P(=O)(O)O)C[C@H]3F)c2n1	> 12	7.1	44	–
Nc1nc(NC2CC2)c2ncn(C[C@H]3O[C@@H](P(=O)(O)O)C[C@@H]3O)c2n1	48	20	28	–
Nc1nc(O)c2ncn(C[C@@H]3CC[C@H](P(=O)(O)O)O3)c2n1	67	40	> 100	> 10
N.Nc1nc(O)c2ncn(C[C@@H]3CC[C@@H](P(=O)(O)O)O3)c2n1	> 100	64	> 100	28
Nc1nc(O)c2ncn(C[C@H]3O[C@@H](P(=O)(O)O)[C@H](O)[C@@H]3O)c2n1	> 100	> 100	> 100	–
Nc1nc(O)c2ncn(C[C@H]3O[C@@H](P(=O)(O)O)C[C@@H]3F)c2n1	> 100	44	> 100	–
